From ChEMBL document CHEMBL4513216, “Probing the Open Global Health Chemical Diversity Library for Multistage-Active Starting Points for Next-Generation Antimalarials” (ACS Infect Dis, 2020)

Experiment: Toxicity liver stage against HepG2, at 10uM
Assay type: cell-based
Parameters: test concentration 10 uM, cell line HepG2-A16-CD81EGFP
Settings: human, HepG2-A16-CD81EGFP cells; read-out: INHIBITION
Method in brief: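 Uninfected HepG2-A16-CD81EGFP cells, 3 × 10^3 per well, 1536-well, plated on prespotted compound at 10 μM final, parasite-free screening media added to match infected plates; puromycin 10 μM positive, DMSO 0.5% negative; run in parallel with 48 h PbLuc assay at 37 °C, 5% CO2; viability by CellTiter-Glo luminescence, normalized to controls.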

Row | SMILES | cytotoxicity at 10 µM [%]
1 | CS(=O)(=O)C1(CNCc2cccc(-n3cccn3)c2)CCOCC1 | -141
2 | O=C1OCCN1CC(=O)N1C[C@@H]2CC[C@H]1CN(C(=O)c1ccccc1)C2 | 5.46
3 | NC1(CN2CCOCC2)CCCCC1 | 1.72
4 | Cc1ccc2c(c1)OCCCC2NC1CCN(C)CC1 (stereo not given) | 10.4
5 | CN(C)CCn1c(=O)oc2ccc(NC(=O)c3cc(Cl)c[nH]3)cc21 | 6.79
6 | CN(C)C(=O)[C@H]1C[C@H]2OCC[C@H]2N(Cc2ccccn2)C1 | -75.5
7 | COc1ccccc1C1CNC(=O)c2nc(-c3ncc[nH]3)[nH]c2C1 (stereo not given) | -8.6
8 | Cc1csc(NC(=O)NCCCN2CCC(C(N)=O)CC2)n1 | 2.48
9 | CN(Cc1ccco1)C(=O)C1CSCN1C(=O)C1CCC1 (stereo not given) | -13.2
10 | Cc1csc(C2CCCCN2C(=O)c2cc(C(C)C)[nH]n2)n1 (stereo not given) | -1.59
11 | Cc1cc(C)n(-c2cncc(N3CCN(C(=O)C(C)(C)C)CC3)n2)n1 | -3.22
12 | Cc1cc(C)n(CC2CCCCN2CC(=O)Nc2ccncc2)n1 (stereo not given) | 8.69
13 | COc1cccc(N2C(=O)CC3(CCCNC3)C2=O)c1 (stereo not given) | 1.52
14 | O=C(NCCn1nc(C2CCNC2)c2cccnc21)C1CCC1 (stereo not given) | -7.87
15 | CNC(=O)c1cc2c(nc1N(C)C)CCN(S(=O)(=O)N(C)C)CC2 | -138
16 | COCC(=O)N1CC[C@@H]2CN(Cc3ccccc3)S(=O)(=O)[C@@H]2CC1 | -0.733
17 | COc1ccc(C(C)N(C)Cc2c(C(C)C)[nH]c3ncccc23)cc1 (stereo not given) | -7.99
18 | CCCc1nc(CN2CCCC2c2cnn(C)c2)cs1 (stereo not given) | 0.441
19 | Cc1cc(CNC(=O)NCc2cccs2)no1 | -1.87
20 | O=C1Nc2ccccc2CC12CCCN2Cc1ccc(F)cc1 (stereo not given) | 10.5
21 | CSC(C)(C)CNC(=O)NCCC1CCN(C)CC1 | 22.3
22 | CC(Cn1cccn1)NCc1csc(-c2ccc(F)cc2)n1 (stereo not given) | -67.9

Row | SMILES | cytotoxicity at 10 µM [%]
23 | CCC(C)(C)N(C)CCOc1cccc(S(C)(=O)=O)c1 | -8.42
24 | O=c1[nH]c(NC2CCCC2)nc2nccc(-c3cccs3)c12 | -18.1
25 | CCCN1CCC(CC(=O)NCCc2nc(C)cc(C)n2)CC1 | -13.7
26 | CN(C)C(=O)CCN1CC(c2ccccc2)(c2ccccc2)CCC1=O | 0.284
27 | O=C(C1CCCC1)N1CCCC(c2nc(O)cc(-c3ccncc3)n2)C1 (stereo not given) | -16.9
28 | CN(Cc1ccccc1)CC1CC2(CO1)CN(Cc1cnn(C)c1)C2 (stereo not given) | 9.76
29 | Cc1csc2ncnc(N3CCC(Cn4cc(C(C)(C)N)nn4)CC3)c12 | 25.5
30 | CN(Cc1nc(C(C)(C)C)no1)C1CCS(=O)(=O)C1 (stereo not given) | 15.2
31 | Cc1cnccc1CN1CCN(C)C2(CCC(=O)N(CC3CC3)CC2)C1 (stereo not given) | -3.51
32 | COc1ccc(-c2nnc([C@H]3CCN(CC(C)(C)C)C3)o2)cc1 | -3.43
33 | Cc1cc(C(=O)O)cc(S(=O)(=O)Nc2ccc3c(c2)OCCO3)c1C | -3.95
34 | O=C(CS(=O)(=O)Cc1csc(-c2ccc(F)cc2)n1)NCC1CC1 | -3.06
35 | CCc1nccc(CN2CCCC(c3nn(C)c(=O)n3CC)C2)n1 (stereo not given) | -3.69
36 | Nc1cc(-c2c[nH]nc2C2CCCN2S(=O)(=O)c2ccccc2)ccn1 (stereo not given) | 6.34
37 | COCC1CC2(CCN(CC3CC3)CC2)CN1Cc1csc(C)n1 (stereo not given) | 4.26
38 | CC(C(=O)N1CCCCC1)N1CCN(c2nccs2)CC1 (stereo not given) | 22.1
39 | CC1(Cc2ccc3c(c2)OCO3)CCCN(S(=O)(=O)N2CCOCC2)C1 (stereo not given) | -5.39
40 | O=C1CC(c2ccsc2)c2sc(C(=O)O)c(-c3ccc(F)cc3)c2N1 (stereo not given) | 4.4
41 | CC1CCN(c2cc(NC(=O)C3CC3)ncn2)CC1 | -8.67
42 | COCC1CN(S(=O)(=O)C2CC2)Cc2ncn(CC3CC3)c21 (stereo not given) | 9.03
43 | Cc1noc(C)c1C(=O)N1CC[C@H]2C[C@@H](c3nccs3)O[C@@H]2C1 | -1.62
44 | CN(Cc1cn2c(n1)CN(Cc1nccs1)CC2)Cc1ccco1 | -77.2

Row | SMILES | cytotoxicity at 10 µM [%]
45 | COc1ccc(S(=O)(=O)NC2(CC(N)=O)CCC2)cc1 | 11.7
46 | O=C(Nc1ccc(F)cc1)N1C[C@@H]2CC[C@H]1CN(Cc1cccnc1)C2 | -13.4
47 | Cc1cc(C)n(-c2ccc(N3CCCSCC3)nc2)n1 | -2.08
48 | CCCC(O)CN1CCC(=O)N(CCOC)Cc2ccccc21 (stereo not given) | 3.23
49 | Cc1nc(C2CCCN2C(=O)c2ccc3c(c2)nc(C)n3C)no1 (stereo not given) | -9.62
50 | O=C1CC(NCc2ccc(Cl)s2)CN1Cc1cccc(F)c1 (stereo not given) | -0.73
51 | O=C(NCc1ccc(Cl)s1)NCc1nnc2n1CCCCC2 | -2.06
52 | O=C(CCc1nc2ccccc2[nH]1)N1CCCC(n2cccn2)C1 (stereo not given) | -15.9
53 | Cc1nccn1C1CCCN(C(=O)c2ccnc(-n3ccnc3)c2)C1 (stereo not given) | 0.998
54 | CC(C)Cn1ccnc1CNC(=O)NC(C)(C)c1nccs1 | -5.66
55 | CC(C)CNC(=O)c1cccc(CN2CCc3c(ncn3C)C2)c1 | -6.98
56 | CCNC(=O)NC(=O)C(C)Nc1ccccc1OCCOC (stereo not given) | 4
57 | CN(Cc1ccccc1)CC(C)(C)NC(=O)c1ccon1 | 13
58 | COc1ccc(C(O)CNC(=O)NCc2c(C)cc(C)[nH]c2=O)cc1 (stereo not given) | -2.99
59 | CCN(CC1CCOC1)C(=O)c1nc(-c2ccco2)sc1C (stereo not given) | -0.238
60 | Cc1cccc(N2CCN(Cc3nc(CC4CC4)no3)CC2)n1 | -10.1
61 | COCCN1CC(=O)N(C(C)C)C(C)(C)C1 | 1.31
62 | COCC1CC2(CCN(C(=O)c3occc3C)CC2)CN1C(C)C (stereo not given) | 12
63 | CCC(O)CN1CCN(C(=O)c2cnc3n[nH]c(C)c3c2)CC1 (stereo not given) | -5
64 | Cc1csc(C2(NCc3nc(-c4ccco4)oc3C)CCCC2)n1 | 7.2
65 | COC(=O)CCNC(=O)c1cc(Br)c2c(c1)OCCO2 | 11
66 | COc1ccc(NC(=O)N2CCCC2c2ccco2)cc1OC (stereo not given) | -7.07

Row | SMILES | cytotoxicity at 10 µM [%]
67 | CCOCCNC(=O)Nc1cccc(-c2nccn2C)c1 | -3.26
68 | COCCNC(=O)C[C@@H]1COC[C@H]2CN(C(=O)c3cnccn3)C[C@@H]12 | -12.2
69 | Cc1[nH]c(=O)sc1S(=O)(=O)N1CCCC1C(=O)NCc1ccsc1 (stereo not given) | 2.78
70 | O=C(NCc1nnc2n1CCC2)c1cn(-c2ccccc2)nn1 | -2.4
71 | COc1ccnc(N2CCN(CC(=O)N3CCOCC3)CC2)n1 | -7.37
72 | Cc1ncc2c(c1CNC(=O)C1(c3ccc(F)cc3)CC1)CCNC2 | -46.6
73 | CC[C@@]1(O)CCN(c2ncc(Cl)cc2F)C[C@H]1O | 2.38
74 | NC(=O)Nc1cccc(C(=O)N(Cc2ccc(F)cc2)C2CC2)c1 | -10.1
75 | OCCN1CCN(Cc2cc(Cl)cc3cccnc23)CC1 | -8.12
76 | CCCn1nc(C2CCNCC2)n(Cc2ccccc2)c1=O | -12.9
77 | CC(NCc1cnc(C2CCC2)s1)c1ccc(-n2cncn2)cc1 (stereo not given) | 1.44
78 | O=c1[nH]c(NCCO)nc2c1C1(CCCC1)Cc1ccccc1-2 | 8.13
79 | CC(C)NC(=O)N1CCC(c2nnc3ccc(C(=O)N(C)C)cn23)C1 (stereo not given) | 8.79
80 | CS(=O)(=O)NCc1noc2c1CN(C(=O)C1CC1)CC2 | -107
81 | CN1CC[C@H]2OCC[C@@H](C(=O)NCc3ccco3)[C@@H]2C1 | -78
82 | CCC1CCCCN1C(=O)c1ccc2[nH]nnc2c1 (stereo not given) | -10.7
83 | O=C(c1cccc(CNS(=O)(=O)c2ccccc2F)c1)N1CCCC1 | -0.0481
84 | CCn1cc(C(=O)Nc2ccc(C)cc2C(=O)OC)cn1 | 5.47
85 | O=C(CCCc1cccs1)N1CCC(N2CCNC2=O)CC1 | 2.83
86 | O=C1CNc2ncnc(Nc3cnn(Cc4ccccc4F)c3)c2N1 | 2.27
87 | Cc1cc(C(=O)N2CC[C@@H](O)[C@@H]2Cc2ccccc2)no1 | -1.36
88 | c1ccc(Cc2noc(CN3CCCCC3Cn3cccn3)n2)cc1 (stereo not given) | -0.945

Row | SMILES | cytotoxicity at 10 µM [%]
89 | CC(C)(C)CNC(=O)c1ccc(C(=O)O)cc1 | -8.17
90 | CCN(Cc1ccccn1)C1CCN(c2ccccc2)C1=O (stereo not given) | 4.34
91 | CCOc1ccc(S(=O)(=O)NCCCc2ccc(N(C)C)cc2)cc1F | -5.67
92 | COc1cc(/C=C/c2ncc(C(=O)O)s2)cc(Cl)c1OC | 8.01
93 | O[C@@H]1CN(Cc2ccncc2)C[C@H]1Oc1ccccc1 | -1.44
94 | Cc1cccc(-n2ncc3c(=O)n(CCN4CCCCC4)cnc32)c1C | -6.57
95 | CCC(O)CNC(=O)C1(N(C)Cc2ccccc2)Cc2ccccc2C1 (stereo not given) | 7.62
96 | Cc1cc2n(n1)CC(CNCc1ccc(-n3ccnc3C)nc1)CN2 (stereo not given) | -11.7
97 | CC(C)CN1CC[C@@H]2[C@@H]1CCN2S(=O)(=O)c1cn(C)cn1 | 7.86
98 | Cn1nc(C(=O)N2CC(Oc3nc4c(Cl)cccc4s3)C2)ccc1=O | 1.48
99 | COCCNc1cc(-c2ccccc2C(N)=O)c2cc[nH]c2n1 | -2.32
100 | Cc1ccc(NC2CCN(C(=O)c3sccc3C3CC3)CC2)nn1 | -4.51
101 | Cc1nc[nH]c1C(=O)NCc1cccnc1N(C)C1CCCCC1 | -4.12
102 | CNS(=O)(=O)Cc1ccc(CNC(=O)Nc2cccnc2)cc1 | 0.684
103 | O=C1[C@@H]2CCN(Cc3ccoc3)C[C@@H]2OCCN1Cc1cccc(F)c1 | -98.2
104 | CCc1ncnc2c1CCN(CC(=O)N(C)C)CC2 | -106
105 | O=C(c1cnc(O)cn1)N(Cc1ccsc1)CC1CCCO1 (stereo not given) | 3.7
106 | Cn1cc(C2CCCN2CCC(=O)N2CCc3sccc3C2)cn1 (stereo not given) | -8.25
107 | COc1c(Br)cc(Cl)cc1NCc1c(C)noc1C | 12.8
108 | CCOC1CCCN(C(=O)c2ccccc2NCc2cccnc2)C1 (stereo not given) | 0.595
109 | Cc1cccc(CN2CCC(NS(C)(=O)=O)CC2)n1 | 9.87
110 | CN(Cc1ccc(F)cc1)CC1(O)CCN(C(=O)c2ccccc2)C1 (stereo not given) | -1.7
